# PHOSPHO1 block: inhibitors of human PHOSPHO1 phosphatase; inhibition, % at 13.3 µM; Q8TCT1; hit rate 1.1% among 290,000; recombinant PHOSPHO1, absorbance phosphatase assay; AID 1565; in the data active means inhibition above about 60%
# Target sequence (Q8TCT1 whole entry, looked up): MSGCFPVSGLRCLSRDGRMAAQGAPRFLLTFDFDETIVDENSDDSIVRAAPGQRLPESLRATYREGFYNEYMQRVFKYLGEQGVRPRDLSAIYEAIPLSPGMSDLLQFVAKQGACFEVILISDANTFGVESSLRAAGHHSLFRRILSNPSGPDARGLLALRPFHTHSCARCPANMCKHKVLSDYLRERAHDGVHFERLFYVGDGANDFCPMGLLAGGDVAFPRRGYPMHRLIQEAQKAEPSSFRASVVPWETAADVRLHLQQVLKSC
# RGS4 act: potentiators or activators of RGS4 | HEK293 M3R/inducible RGS4, carbachol calcium flux Fluo4; stronger effect = lower value | B-score at 10 µM | hit rate 0.92% among 310,000;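 active means B-score of the integrated calcium signal more than 4 SD below the library mean, with starting fluorescence not abnormally high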;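 further: negative B-score means reduced calcium response which marks RGS4 activation or potentiation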
#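 test system = HEK293 cells with stable M3R and inducible RGS4 | schedule = recording 10 s baseline at 1 Hz, 100 s post-agonist | technique = Fluo4-AM (2 µM) calcium-flux fluorescence, kinetic read | measure = Agonist-evoked peak-minus-minimum fluorescence over baseline, integrated ratio, B score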
# MrgX1 ag: human MrgX1 receptor agonism, primary screen; B-score at 10 µM; hit rate 0.44% among 310,000; MrgX1-HEK293 cells, Fluo-4 calcium fluorescence, agonist mode; stronger effect = higher value; Q96LB2;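 active means calcium response B-score plate-corrected fluorescence ratio at least 3 library SD, with starting fluorescence B-score inside 5 SD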
#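 Material: HEK293 cells stably expressing human MrgX1 receptor | Quantity: 15,000 cells per well | Times: Cells plated overnight, dye loaded 0.5 h 37 °C, 0.5 h room temperature | Measured by: Kinetic Fluo-4 NW fluorescence of intracellular calcium | Control set: Positive and negative controls per plate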
# MrgX1 antagonist: human MrgX1 receptor antagonism, primary screen. MRGX1-HEK293 calcium flux, Fluo-4, BAM8-22 antagonism; stronger effect = lower value. B-score at 10 µM. hit rate 1.3% among 310,000;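 active means calcium-response B-score plate-corrected more than 3 library SD below zero, starting fluorescence within 5 deviations, no agonist response on first addition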;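 further: peak minus trough fluorescence over baseline after final BAM8-22 challenge near maximal dose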
# MrgX1 PAM: allosterically activates human MrgX1 receptor signaling; B-score at 10 µM; Q96LB2; hit rate 0.63% among 310,000; MrgX1-HEK293, Fluo-4 calcium flux, FDSS; stronger effect = higher value;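 active means plate-corrected calcium response at least 3 library SD above typical, normal starting fluorescence, not activating the receptor alone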;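 further: compound read alongside a low EC10 to EC30 dose of BAM8-22 agonist; peak minus trough fluorescence over baseline measured at the second addition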
# RGS4 block: human RGS4 inhibition | B-score at 10 µM | hit rate 0.45% among 310,000 | HEK293 M3R/RGS4 inducible, Fluo-4 calcium flux; stronger effect = higher value; triggered by carbachol at its EC20 | P49798;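 active means B-score, a plate-corrected calcium signal, over three deviations above library mean, with baseline fluorescence within five deviations of library mean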;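 further: RGS4 expression induced by doxycycline in cells with stable M3 receptor; B-score is computed from the integrated fluorescence ratio over baseline after carbachol; higher B-score means a larger calcium signal and so more RGS4 inhibition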
# Target sequence (P49798 whole entry, looked up): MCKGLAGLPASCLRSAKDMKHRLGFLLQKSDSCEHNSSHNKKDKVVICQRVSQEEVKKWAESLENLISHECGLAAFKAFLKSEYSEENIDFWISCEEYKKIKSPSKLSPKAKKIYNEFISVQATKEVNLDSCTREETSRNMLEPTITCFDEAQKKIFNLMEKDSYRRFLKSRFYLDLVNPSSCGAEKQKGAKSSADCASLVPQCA
# MrgX1 ant reconf: human MrgX1 receptor antagonism, re-confirmation screen; shares compounds with MrgX1 antagonist; MrgX1-HEK293, BAM8-22 calcium flux, Fluo-4; stronger effect = lower value; remaining BAM8-22 calcium response % of control (stronger effect = lower value), % at 10 µM; hit rate 19% among 2,300;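 active means remaining agonist calcium response no higher than 100% minus 3 SD of agonist-only control wells, with starting fluorescence near control levels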;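 further: agonist BAM8-22 given at a near maximal EC90 to ECmax level; peak minus minimum fluorescence divided by baseline after agonist addition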
# HEK293 Ca flux: activity in parental HEK293 cells lacking MrgX1; shares compounds with MrgX1 antagonist; Fluo-4 calcium fluorescence, FDSS; fluorescence ratio F(max-min)/F0 at 10 µM; hit rate 2% among 4,000; AID 624111;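 active means duplicate-averaged calcium fluorescence ratio at least three times the standard deviation of buffer wells, a nonspecific response in parental cells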
# HEK293 Ca counter: activity in parental HEK293 cells without MrgX1 | shares compounds with MrgX1 antagonist | parental HEK293 calcium flux, Fluo-4 fluorescence ratio; stronger effect = higher value | fluorescence ratio F(max-min)/F0 at 10 µM | hit rate 0.4% among 4,000;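 active means calcium fluorescence ratio, averaged over duplicates, at least 3 SD of the buffer-well ratio, meaning a nonspecific response in receptor-free cells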;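 further: untransfected parental HEK293 lacking MrgX1 used as counterscreen for MrgX1 allosteric activators; fluorescence change taken during the second addition on a kinetic imager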
# HEK293 Ca cntr2: activity in parental HEK293 cells lacking MrgX1 receptor; AID 624115; Fluo-4 calcium fluorescence (FDSS); stronger effect = higher value; shares compounds with MrgX1 antagonist; hit rate 8.7% among 4,000; fluorescence ratio F(max-min)/F0 at 10 µM;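 active means calcium fluorescence ratio at least three times the spread of buffer wells, meaning a non-specific response in parental cells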
# * marks the source's active call; other numbers are inactive results; i = inactive; x = no result shown. Sampled rows, rich in hits. Any-hit rate of the full collection: about 4.5%.
SMILES,PHOSPHO1 block,RGS4 act,MrgX1 ag,MrgX1 antagonist,MrgX1 PAM,RGS4 block,MrgX1 ant reconf,HEK293 Ca flux,HEK293 Ca counter,HEK293 Ca cntr2
COc1cc(Cl)c(CN2CCC(CO)(CCOc3ccccc3)CC2)cc1OC,19,i,i,i,i,i,x,x,x,x
O=C(Cc1c(O)c2ccccc2[nH]c1=O)NC1CCCCCCC1,-6,i,i,-8.4*,i,i,i,i,i,i
Cn1cnnc1SCC(=O)Nc1ccc(OC(F)F)cc1,28,i,i,-4.9*,i,i,84%*,i,i,i
O=C1N=C(c2ccccc2)C(c2ccccc2)N1 (stereo not drawn),21,i,i,-7.3*,i,i,i,i,i,i
CC(=O)c1cccc(NC(=O)C2CC(=O)N(CCc3ccccc3)C2)c1 (stereo not drawn),32,i,i,-5.2*,i,i,i,i,i,i
CC(C)(C)N1CC(C(=O)Nc2ccc(S(N)(=O)=O)cc2)CC1=O (stereo not drawn),3,i,i,-4.9*,i,i,i,i,i,i
Cc1nnc(N2CCOCC2)c2nn(-c3ccccc3)c(C)c12,-8,i,i,i,i,i,x,x,x,x
Cc1sc(NC(=O)c2ccccc2)c(C(c2ccccn2)N2CCN(CCO)CC2)c1C (stereo not drawn),-14,i,i,-4.5*,i,i,i,i,i,i
Cc1cc(C)cc(-n2ncc3c2CCCC3NC(=O)CN2CCCCC2=O)c1 (stereo not drawn),30,i,i,-8.3*,i,i,i,i,i,i
CCn1c(SCC(N)=O)nc2sc3c(c2c1=O)CCN(C)C3,41,i,i,i,i,i,x,x,x,x
CNC(=O)c1c(NC(=O)c2ccc(S(=O)(=O)N3CCCc4ccccc43)cc2)sc2c1CCN(C)C2,27,i,i,-5.5*,i,i,i,0.66*,i,49*
COc1ccc2nccc(/C=C/c3ccnc4ccc(OC)cc34)c2c1,31,i,i,i,i,i,x,x,x,x
Cc1cccc(N(C)S(=O)(=O)c2cccc3nsnc23)c1,16,i,i,-5*,i,i,i,i,i,i
Cc1ccc(C)c2nc3sc(C(=O)N4CCCc5ccccc54)c(N)c3cc12,19,-7*,i,-5.4*,i,i,i,i,i,51*
COc1ccc(/C=C2\N=C(c3ccccc3)NNC2=O)cc1,8,i,i,i,i,i,x,x,x,x
CC(C)(C)S(=O)(=O)c1cnc(N2CCOCC2)nc1N,27,i,i,i,i,i,x,x,x,x
CCCc1nc2c(sc3nc4c(cc32)COC(C)(C)C4)c(=O)o1,8,i,i,i,i,i,x,x,x,x
CN(C)S(=O)(=O)c1ccc(C(=O)OCC2CCCO2)cc1 (stereo not drawn),x,i,i,i,i,i,x,x,x,x
CCc1ccc(C(C(=O)NC2CCCC2)N(C(=O)/C=C/C(=O)Nc2cc(C)on2)c2ccccc2C)cc1 (stereo not drawn),-4,i,i,i,i,i,x,x,x,x
C/C(CCc1oc2ccc(Cl)cc2c1-c1ccc(C)o1)=N\O,7,i,i,i,i,i,x,x,x,x
Cc1ccc(S(=O)(=O)c2ccc(Cl)cc2)cc1S(=O)(=O)N(C)CC(=O)O,12,i,i,-5.9*,i,i,i,i,i,i
COc1ccc(NC(=S)N2CCCC(c3nc4ccc(C)cc4[nH]3)C2)cc1 (stereo not drawn),1,i,i,-9.5*,i,i,i,i,i,i
S=c1[nH]c(-c2ccccc2)cn1/N=C/c1ccc(Br)cc1,-62,i,i,i,i,i,x,x,x,x
Cc1cccc(-n2c(=O)c3ccccc3n3c(=S)[nH]nc23)c1C,-2,i,i,i,i,i,x,x,x,x
CC1CCN(c2ccc3nnc(CCC(=O)Nc4cccc(F)c4)n3n2)CC1,17,i,i,i,i,i,x,x,x,x
SMILES,PHOSPHO1 block,RGS4 act,MrgX1 ag,MrgX1 antagonist,MrgX1 PAM,RGS4 block,MrgX1 ant reconf,HEK293 Ca flux,HEK293 Ca counter,HEK293 Ca cntr2
O=C(NC(=S)NCc1cccnc1)c1cc(Br)ccc1Cl,33,i,i,i,i,i,x,x,x,x
COc1ccccc1CNC(=O)C(=O)NCC1CCCN1S(=O)(=O)c1cccs1 (stereo not drawn),x,i,i,-4.8*,i,i,83%*,i,i,i
Cc1cc(Br)ccc1NCc1ccccn1,-16,i,i,-6*,i,i,i,i,i,i
CCN(CC(=O)Nc1c(F)cccc1F)C(=O)COc1cccc2c1OC(C)(C)C2,x,i,i,-5.4*,i,i,i,i,i,i
CCc1ccc(C2C(C#N)=C(N)OC3=C2C(=O)CCC3)s1 (stereo not drawn),-20,i,i,i,i,i,x,x,x,x
Nc1ccc(-c2nc(-c3ccccc3)nc3ccccc23)cc1,42,i,i,i,i,i,x,x,x,x
O=C(CS(=O)(=O)c1c[nH]c2ccccc12)NC1CCCCC1,26,i,i,-10*,i,i,i,i,i,i
NC(=O)C1CCN(c2ncnc3c2c(-c2ccccc2)cn3-c2ccccc2)CC1,-5,i,i,-5.2*,i,i,i,i,i,i
Fc1ccc(-n2c(CN3CCCCC3)n[nH]c2=S)cc1,20,i,i,i,i,i,x,x,x,x
CN1CCN(c2ccc(Cl)cc2NS(=O)(=O)c2ccccc2Cl)CC1,41,i,i,-5.3*,i,i,81%*,i,i,i
COC(=O)[C@H](Cc1ccccc1)NC(=O)NCc1ccc(C)cc1,28,i,i,i,i,i,x,x,x,x

# Source: PubChem (several laboratories)
